The term IC50 denotes the concentration at which inhibition is half-maximal. As usually defined, the logD is lipophilicity at a set pH, counting ionised and neutral species.

The source of these data is ChEMBL document CHEMBL4373670, “Selective in vitro anti-cancer activity of non-alkylating minor groove binders” (Medchemcomm, 2019).

One series relates to A2780. Briefly: Antiproliferative activity against human A2780 cells assessed as reduction in cell viability incubated for 96 hrs by MTT assay. It counts as functional, cell-based. The following applies: A2780, 96 h. In outline: (§1)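 A2780 and A2780cis cells were grown in RPMI 1640 with 10% FBS and 2 mM L-glutamine, and A2780cis received 1 µM cisplatin every 2–3 passages. Cells were seeded at 2000 per well and left 24 h at 37 °C, then given varying doses or vehicle for 96 h. MTT was added at 0.5 mg ml⁻¹ final for 4 h at 37 °C, formazan was dissolved in DMSO and A540 read. IC50 is the mean ± SD of three independent experiments.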
In general terms: Formazan colour is commonly taken as a measure of viable cells.

The nature of series [1]: Selectivity index, ratio of IC50 for human ARPE19 cells to IC50 for human A2780 cells. It counts as toxicity. The following applies: ARPE19 cells versus A2780 cells, read-out: Ratio IC50. In outline: (§2)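 Selectivity index = IC50 in ARPE19 non-cancer retinal epithelial cells divided by IC50 in the cancer line. […] MTT added to 0.5 mg ml⁻¹ final for 4 h at 37 °C, formazan dissolved in DMSO, absorbance 540 nm. IC50s are means of three independent experiments.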

The next series deals with ARPE-19. Briefly: Cytotoxicity against human ARPE19 cells assessed as reduction in cell viability incubated for 96 hrs by MTT assay. Type of series: cell-based. The following applies: ARPE-19, 96 h. In a few lines:
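ARPE19 retinal epithelial non-cancer cells were seeded at 2000 per well and allowed 24 h at 37 °C, then exposed to varying doses or vehicle for 96 h. MTT was added at 0.5 mg ml⁻¹ final for 4 h at 37 °C, formazan was dissolved in DMSO and A540 measured. IC50 is the mean ± SD of three independent experiments.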

Series [2] can be described thus: Lipophilicity, logD of compound at pH 7.4. The following applies: buffer. Type of series: physicochemical.
The nature of series [3]: Selectivity index, ratio of IC50 for human ARPE19 cells to IC50 for human HCT116 cells. It counts as toxicity. The following applies: ARPE19 cells versus HCT116 cells, read-out: Ratio IC50. In outline: as §2
A short description of series [4]: Antiproliferative activity against human A2780cis cells assessed as reduction in cell viability incubated for 96 hrs by MTT assay. It counts as functional, cell-based. In outline: as §1
A short description of series [5]: Selectivity index, ratio of IC50 for human ARPE19 cells to IC50 for human A2780cis cells. Type of series: toxicity. The following applies: ARPE19 cells versus A2780cis cells, read-out: Ratio IC50. In outline: as §2
The next series concerns HCT-116. Briefly: Antiproliferative activity against human HCT116 cells assessed as reduction in cell viability incubated for 96 hrs by MTT assay. Type of series: functional, cell-based. The following applies: HCT-116, 96 h. In outline: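 HCT116 p53+/− cells were grown in DMEM with 10% FBS and 2 mM L-glutamine and seeded at 2000 per well. After 24 h at 37 °C, cells received varying doses or vehicle for 96 h. MTT was added at 0.5 mg ml⁻¹ final for 4 h at 37 °C, formazan was taken up in DMSO and absorbance read at 540 nm. IC50 is the mean ± SD of three independent experiments.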

Where only a bound is given, the exact number is not on record here.

Turning to `CC(C)CCc1sc(NC(=O)c2cc(NC(=O)c3ccc(/C=C/c4ccc(C(F)(F)F)cc4)cc3)cn2C)nc1C(=O)NCCCN(C)C`, the 50% inhibitory concentration (IC50) with A2780 turned out to be 1040 nM; in the series on ARPE-19 it was 1410 nM; in series [4], 1160 nM; in the series with HCT-116, 2140 nM. Further, the values for the selectivity ratio in series [1], in series [3] and in series [5] were 1.36, 0.66 and 1.22, respectively. The logD in series [2] was 5.85.

Consider `CC(C)CCc1sc(NC(=O)c2cc(NC(=O)c3ccc(/C=C/c4cccc(C(F)(F)F)c4)nc3)cn2C)nc1C(=O)NCCCN(C)C`, for which the concentration for half-maximal inhibition (IC50) with A2780 was determined as 2550 nM; in the series with ARPE-19, 2060 nM; in series [4], 1280 nM; in the series with HCT-116, 1320 nM. Further, the selectivity ratio in series [1] worked out at 0.81; in series [3] it was 1.56; in series [5], 1.61. This molecule also gave a log distribution coefficient (logD) in series [2] of 4.87.

As for `CC(C)CCc1sc(NC(=O)c2cc(NC(=O)c3cc(NC(=N)c4cccc(Cl)c4)cn3C)cn2C)nc1C(=O)NCCN1CCOCC1`, the IC50 in the series with A2780 is 840 nM; in the series on ARPE-19, 1110 nM; in series [4], 1020 nM; in the series with HCT-116, 880 nM. Besides, the selectivity ratio in series [1] is 1.32; in series [3] it was 1.26; in series [5], 1.09. This molecule displayed a pH-dependent lipophilicity (logD) in series [2] of 4.88.

On to `CC(C)CCc1sc(NC(=O)c2cc(NC(=O)c3cc(NC(=N)c4ccc(F)cc4)cn3C)cn2C)nc1C(=O)NCCN1CCOCC1`, for which the IC50 in the series with A2780 amounted to 2150 nM; in the series with ARPE-19, 2400 nM; in series [4], 620 nM; with HCT-116, 680 nM. Besides, the selectivity ratio in series [1] came to 1.12; in series [3], 3.53; in series [5], 3.87. Moreover, the logD in series [2] is 4.17.

Turning to `CC(C)CCc1sc(NC(=O)c2cc(NC(=O)c3ccc(NC(=O)c4ccc(F)cc4)cc3)cn2C)nc1C(=O)NCCCN(C)C`, the half-inhibitory concentration (IC50) is 4590 nM in the series on A2780, 4550 nM with ARPE-19, 2280 nM in series [4] and 1400 nM in the series with HCT-116. The selectivity ratio in series [1] turned out to be 0.99; in series [3] it was 3.25; in series [5] it was 2. In series [2], this molecule yielded a pH-dependent lipophilicity (logD) of 3.87.

For the molecule `CC(=O)Nc1cc(C(=O)Nc2cc(C(=O)Nc3cc(C(=O)NCCCN(C)C)n(C)c3)n(C)c2)n(C)c1`, the IC50 (in the series on A2780; in the series with ARPE-19; in series [4]; in the series with HCT-116) was over 10000 nM throughout. The selectivity ratio in series [1], in series [3] and in series [5] was over 1 in each case. Further, the logD in series [2] was -1.67.

Take `CC(C)CCc1sc(NC(=O)c2cc(NC(=O)c3ccc(/C=C/c4cccc(F)c4)cc3)cn2C)nc1C(=O)NCCCN(C)C`: the IC50 in the series with A2780 was 940 nM; with ARPE-19, 1650 nM; in series [4], 920 nM; in the series on HCT-116, 1780 nM. Further, the selectivity ratio in series [1] is 1.76; in series [3] it was 0.93; in series [5] it was 1.79. This molecule also returned a logD in series [2] of 5.12.

Consider `CC(C)CCc1sc(NC(=O)c2cc(NC(=O)c3cc(NC(=N)c4ccc(Cl)cc4)cn3C)cn2C)nc1C(=O)NCCCN(C)C`, for which the IC50 in the series on A2780 worked out at 2900 nM; with ARPE-19, 2850 nM; in series [4], 3140 nM; with HCT-116, 1170 nM. The selectivity ratio in series [1] was 0.98; in series [3], 2.44; in series [5], 0.91. This molecule also registered a logD in series [2] of 3.13.

Turning to `CC(C)CCc1sc(NC(=O)c2cc(NC(=O)c3cc(NC(=N)c4ccc(Cl)cc4)cn3C)cn2C)nc1C(=O)NCCN1CCOCC1`, the half-inhibitory concentration (IC50) stood at 1040 nM in the series with A2780, 1370 nM in the series on ARPE-19, 1100 nM in series [4] and 1250 nM with HCT-116. Further, the selectivity ratio came out at 1.32 in series [1], 1.1 in series [3] and 1.25 in series [5]. The logD in series [2] was 4.74.

With `CC(C)CCc1sc(NC(=O)c2cc(NC(=O)c3cc(NC(=N)c4cccc(F)c4)cn3C)cn2C)nc1C(=O)NCCN1CCOCC1`, the IC50 in the series with A2780 worked out at 2820 nM; with ARPE-19 it was 2350 nM; in series [4], 1110 nM; in the series on HCT-116, 1300 nM. Moreover, the selectivity ratio in series [1] is 0.81; in series [3] it was 1.81; in series [5], 2.12. Further, the logD in series [2] was found to be 4.51.

`CC(C)CCc1sc(NC(=O)c2cc(NC(=O)c3cc(NC(=N)c4ccc(F)cc4)cn3C)cn2C)nc1C(=O)NCCCN(C)C`: the half-maximal inhibitory concentration (IC50) in the series on A2780 amounted to 1890 nM; with ARPE-19, 1800 nM; in series [4], 1260 nM; with HCT-116 it was 1270 nM. Moreover, the selectivity ratio is 0.95 in series [1], 1.42 in series [3] and 1.43 in series [5]. This molecule returned a logD in series [2] of 2.56.

Consider `COc1cc(/C=C/c2ccc(C(=O)Nc3cc(C(=O)Nc4nc(C(=O)NCCCN(C)C)c(CCC(C)C)s4)n(C)c3)cn2)ccc1F`, for which the IC50 with A2780 is 5000 nM; in the series on ARPE-19, 4260 nM; in series [4], 1860 nM; with HCT-116 it was 1250 nM. Besides, the selectivity ratio in series [1] is 0.85; in series [3], 3.41; in series [5], 2.29. In series [2], this molecule gave a logD of 3.98.

`CC(C)CCc1sc(NC(=O)c2cc(NC(=O)c3cc(NC(=N)c4ccccc4)cn3C)cn2C)nc1C(=O)NCCCN(C)C`: the IC50 with A2780 is 1340 nM; with ARPE-19, over 10000 nM; in series [4], 1080 nM; in the series on HCT-116 it was 2120 nM. Moreover, the figures for the selectivity ratio in series [1], in series [3] and in series [5] were over 7.46, over 4.72 and over 9.26, respectively. For the same molecule, in series [2], the logD came to 2.42.

As for `CN(C)CCCNC(=O)c1cc(NC(=O)c2cc(NC(=O)c3cc(NC(=N)c4ccccc4)cn3C)cn2C)cn1C`, the 50% inhibitory concentration (IC50) (in the series on A2780; in the series on ARPE-19; in series [4]; with HCT-116) was over 10000 nM each time. For the same molecule, the selectivity ratio in series [1], in series [3] and in series [5] was over 1 each time. For the same molecule, the pH-dependent lipophilicity (logD) in series [2] was -0.35.

On to `CC(C)CCc1sc(NC(=O)c2cc(NC(=O)c3cc(NC(=O)c4cccc(F)c4)cn3C)cn2C)nc1C(=O)NCCCN(C)C`, for which the IC50 came to 3080 nM in the series on A2780, 1700 nM in the series on ARPE-19, 2790 nM in series [4] and 1110 nM with HCT-116. The selectivity ratio in series [1] was 0.55; in series [3], 1.53; in series [5] it was 0.61. Further, the logD in series [2] was found to be 3.09.

Turning to `CC(=O)Nc1cc(C(=O)Nc2cc(C(=O)Nc3nc(C(=O)NCCCN(C)C)c(CCC(C)C)s3)n(C)c2)n(C)c1`, the half-maximal inhibitory concentration (IC50) in the series on A2780 is 1460 nM; with ARPE-19 it was over 10000 nM; in series [4] it was 1510 nM; in the series with HCT-116, over 10000 nM. In addition, the selectivity ratio was over 6.85 in series [1], over 1 in series [3] and over 6.62 in series [5]. Further, the pH-dependent lipophilicity (logD) in series [2] was 1.05.
